Wee1 degr inh: human Wee1 degradation inhibition, primary screen; P30291; HeLa Luc-Wee1K328M stability, luciferase luminescence; 100% = proteasome inhibitor MG132 effect; reporter increase, % at 5 µM; actives 1.2% (n = 220,000); AID 1321;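 active means activation above the mean of all tested compounds plus 3 SD, set per screening run, cut at about 8.8% in these data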;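 further: cells exposed to compound for 20 h before luminescence read; 0% = DMSO alone and 100% = MG132 at 30 µM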
PKD1 kinase inh: PKD1 (human) kinase inhibition. Q15139. PKD1 kinase fluorescence polarization assay. inhibition, % (test concentration not listed). actives 0.056% (n = 200,000); in the data active means inhibition above about 50%
C8 TRAIL sens: caspase-8 TRAIL sensitization; NB7+C8 cells + TRAIL, ATPlite viability luminescence; inhibition (viability loss, TRAIL sensitization), % at 10 µM; actives 1% (n = 360,000);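 active means compounds causing at least 50% loss of cell viability in the single-dose screen, relative to plate controls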
PPC-1+TRAIL kill: PPC-1 cancer cell killing with TRAIL present. cell killing (% activity), % at 4 µM or 5 µM. actives 0.41% (n = 220,000). AID 1443. PPC-1 cells + TRAIL, ATPLite viability luminescence;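 active means cell killing above 50% in the first pass at 4 µM, then a duplicate retest at 5 µM averaging 50% or more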;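 further: plate controls were cells with TRAIL plus DMSO for no effect and medium-only wells lacking cells for full effect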
FLuc inhib CS: counter-screen for luciferase assay inhibitors: firefly luciferase inhibition | AID 1006 | actives 1.5% (n = 200,000) | P08659 | ATPLite firefly luciferase biochemical luminescence, 10 min | inhibition, % at 10 µM;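 active means inhibition above about 50% when tested at 10 µM, limit read from the data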
Target sequence (P08659 whole entry, looked up): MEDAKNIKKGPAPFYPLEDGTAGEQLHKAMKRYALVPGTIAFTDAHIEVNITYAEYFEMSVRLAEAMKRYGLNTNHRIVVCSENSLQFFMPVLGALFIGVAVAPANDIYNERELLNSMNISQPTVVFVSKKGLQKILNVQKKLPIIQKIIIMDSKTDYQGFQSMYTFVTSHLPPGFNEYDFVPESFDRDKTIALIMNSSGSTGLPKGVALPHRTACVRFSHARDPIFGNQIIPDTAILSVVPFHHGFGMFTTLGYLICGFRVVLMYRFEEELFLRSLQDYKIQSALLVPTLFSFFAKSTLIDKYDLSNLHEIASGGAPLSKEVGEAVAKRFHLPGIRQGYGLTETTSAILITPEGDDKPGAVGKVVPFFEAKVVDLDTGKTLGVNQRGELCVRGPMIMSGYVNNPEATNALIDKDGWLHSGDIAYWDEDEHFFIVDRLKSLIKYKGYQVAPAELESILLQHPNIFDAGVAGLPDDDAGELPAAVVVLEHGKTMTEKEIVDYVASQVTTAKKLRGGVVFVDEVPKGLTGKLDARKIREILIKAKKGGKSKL
FLuc act counter: affects firefly luciferase, flagging false hits in luciferase stimulation screens. AID 1027. P08659. activation factor at 10 µM. 200,000 tested, under 10 active. ATPlite luciferase biochemical, luminescence, 10 min; 0 = ATP-free wells, 1 = DMSO control;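 active means luciferase activation factor, scaled between plate controls, of at least 2 with compound at 10 µM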
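System: Luciferase/luciferin detection reagent, cell-free biochemical luciferase assay | Medium: PBS buffer for ATP | Dosing: Test compounds dosed from 2 mM stocks in 100% DMSO | Timing: 10 min at ambient temperature | Signal: Luminescence measurement of luciferase light output | Evaluation: Luciferase activation, seen as luminescence increase over controls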
Starred values were filed as active, the others as inactive; / = no result shown. Shown are actives, neighbours in structure and some others; about 2.2% of the full set was active somewhere.

SMILES	Wee1 degr inh	PKD1 kinase inh	C8 TRAIL sens	PPC-1+TRAIL kill	FLuc inhib CS	FLuc act counter
COC(=O)c1ccccc1C(=O)N1CCCC(CNC(=O)c2ccc(F)cc2)C1 (stereo not given)	/	/	5.5	/	/	/
COc1ccc(C2C(=O)c3ccccc3C2=O)cc1	-1.6	-12.7	31.1	18.2	90.0*	0.1
CCC(=O)Nc1ccccc1Oc1ccccc1	1.0	0.2	7.1	10.7	-6.7	1.1
CN=c1scc(-c2cccs2)n1/N=C/c1ccc(O)c(O)c1O	-1.8	13.3	90.8*	38.3	97.9*	0
C#CCOCCOCCOCCNc1nc(N2CCN(C(=O)CCCCCCCCCCNC(=O)[C@H](CCCCN)n3cc(C[C@@H](C)CC)nn3)CC2)nc(N2CCN(C(=O)CCCCCCCCCCNC(=O)[C@H](CCCN=C(N)N)n3cc(C[C@@H](C)CC)nn3)CC2)n1	/	/	93.9*	/	/	/
COCCNC(=S)N/N=C/c1ccc2c(c1)OCCO2	-0.8	-1.1	23.3	29.6	58.8*	0.4
CCOc1cccc2c1OC(c1cc(OC)c(OC)c(OC)c1)N1N=C(c3ccc(C)o3)CC21 (stereo not given)	2.0	-2.5	7.4	13.4	52.2*	0.5
CCC(=O)Nc1nnc(S(=O)(=O)N(C)c2cc(C)cc(C)c2)s1	/	/	-2.5	/	/	/
O=C1c2ccccc2C(=O)C1c1nccc2ccccc12	10.4*	-4.8	88.9*	-3.3	89.9*	0.1
Cc1cc(N/N=C\c2ccccc2)nc(-c2ccccc2O)n1	-1.4	-7.0	56.5*	34.4	64.7*	0.4
COc1ccc(-c2[nH]c(-c3ccc(C)cc3)nc2SCC(=O)Nc2nccs2)cc1	-1.2	-2.3	16.7	-1.8	0.1	1
Cc1cc(NC(=O)c2ccc3c(c2)OCO3)no1	-1.6	-5.6	50.8*	19.2	61.7*	0.4
COCCn1c(=S)[nH]c2cc(C(=O)N3CCc4ccccc43)ccc2c1=O	10.8*	-4.7	2.5	-4.6	-8.7	1.1
Cc1ccc2nc(-c3ccc(NC(=O)CSc4ccccc4)cc3)[nH]c2c1	3.6	-12.9	10.9	14.6	7.3	0.9
COc1ccc(-n2nc3cc(C)c(NC(=O)C(C)C)cc3n2)cc1	0.7	-16.6	/	45.0	19.4	0.8
COC(=O)C1(C(=O)OC)c2ccccc2CN(S(=O)(=O)c2ccc(C)cc2)C1CC(C)=O (stereo not given)	/	/	-3.9	/	/	/
Cn1nnnc1NCc1c(F)cccc1Cl	10.1*	-10.3	10.0	5.4	2.8	1
CCOC(=O)c1cnc2c(Cl)c(Cl)ccc2c1N1CCN(C)CC1	3.4	-6.8	58.7*	8.0	-1.8	1
COc1ccc(/C=C2\OC(=O)c3c(OC)cccc32)cc1OC	-3.0	-9.4	12.9	-3.9	50.3*	0.5
COc1ccc(-c2cc(C(=O)N3CCN(c4ncccn4)CC3)c3ccccc3n2)cc1	/	/	63.6*	/	/	/
O=C(CCN1C(=O)c2ccccc2S1(=O)=O)Nc1cc(Cl)ccc1Cl	/	/	15.5	/	/	/
COC(=O)C(CC(C)C)N1CCC(=O)c2ccccc2S1(=O)=O (stereo not given)	/	/	10.9	-6.6	/	/
C/C(=N\NC(=O)Cn1nnc2ccccc21)c1ccco1	1.1	-4.1	-9.5	10.8	-3.3	1
CCCCc1ccc(-c2nc(N)n[nH]2)cc1	-0.8	8.5	14.1	42.8	68.5*	0.3
CC(=O)N1CCOc2ccc(S(=O)(=O)N3CCC(C)CC3)cc21	/	/	2.6	/	/	/
SMILES	Wee1 degr inh	PKD1 kinase inh	C8 TRAIL sens	PPC-1+TRAIL kill	FLuc inhib CS	FLuc act counter
COc1ccc(NC(=O)CN(C)CC(=O)Nc2ccc(Cl)cc2F)cc1	1.0	-2.8	-12.9	20.1	-6.1	1.1
CCOc1ccc(-c2cc(C(=O)N/N=C/c3cccnc3)c3ccccc3n2)cc1	/	/	73.5*	/	/	/
Cc1cnc(C(=O)Nc2ccc(OC(F)(F)F)cc2)cn1	/	/	24.0	/	/	/
CCCn1c(C)cc(C(=O)COC(=O)c2cc(=O)[nH]c3ccccc23)c1C	/	/	57*	/	/	/
NC(Cc1ccc(C(F)(F)F)cc1)c1csc(NC(=O)Nc2ccccc2Cc2ccccc2)n1 (stereo not given)	/	/	79.0*	/	/	/
COc1ccccc1NC(=O)c1nc(S(=O)(=O)Cc2ccccc2)ncc1Cl	/	/	94.5*	/	/	/
CSc1ccccc1C(=O)Nc1nc2ccccc2[nH]1	-2.5	-1.2	13.1	10.6	22.7	0.8
CC(=O)Oc1ccc(C(=O)NCCc2ccccc2)cc1	-0.1	-4.4	6.8	19.5	51.1*	0.5
O=C(CSc1nnc(NC(=O)c2ccc(F)cc2)s1)NC1CCCC1	/	/	62.6*	/	/	/
O=[N+]([O-])c1ccc(-n2cccc2/C=N/Nc2nc(N3CCCCC3)nc(N3CCCCC3)n2)cc1	10.6*	-6.4	/	/	-2.8	1
Cc1nc2ccc(NC(=O)CSc3nnc(C)s3)cc2[nH]1	/	/	-0.9	/	/	/
CCOC(=O)c1ccc(-c2c(C)cc3oc(=O)cc(-c4ccccc4)c3c2C)cc1	/	/	6.2	/	/	/
C/C(=N\NC(=O)c1ccc(Cl)cc1)c1cccc(NC(=O)c2cccnc2)c1	1.8	4.0	41.3	29.6	63.2*	0.4
O=S(=O)(c1ccccc1F)N1CCN(Cc2cc3c(cc2Br)OCCO3)CC1	/	/	-3.7	/	/	/
CC(NC(=O)COC(=O)CNC(=O)C1CCCCC1)c1ccccc1 (stereo not given)	/	/	-25.8	/	/	/
COc1ccc(/C=C(\C#N)c2nc3ccccc3[nH]2)cc1O	/	/	51.8*	/	/	/
COc1ccc(-n2c(C)cc(C3=NNC(=NC4CC4)SC3)c2C)cc1	2.6	-3.4	4.2	2.3	34.3	0.7
CN1/C(=C\C(=O)C[n+]2ccc(C(=O)c3ccccc3)cc2)C(C)(C)c2ccccc21	-2.2	-6.6	55.2*	21.4	-2.9	1
CCOC(=O)c1c(C)[nH]c(C(=O)N2CCC(C(=O)OCC)CC2)c1C	/	/	-7.0	/	/	/
CC1CCC(NC(=O)N(CCCl)N=O)CC1 (stereo not given)	/	/	1.9	/	/	/
Cc1ccc2c(c1)C(N1CCCC1=O)CC(c1ccco1)N2 (stereo not given)	1.5	2.3	47.6*	-17.1	94.7*	0.1
Nc1n[nH]c(-c2ccc(F)cc2)n1	2.3	1.1	1.5	-3.9	-2.8	1
Fc1cccc(C2NN=C(c3ccccc3)S2)c1 (stereo not given)	-2.7	-0.5	55.0*	27.3	67.4*	0.3
N=C1S/C(=C\c2ccc(-c3cccc(Cl)c3)o2)C(=O)N1c1nccs1	0.1	-6.4	3.5	7.4	-0.6	1
CC(C)(C)OC(=O)NCCCCCNC(=O)c1nc[nH]c1C(=O)NCc1ccc(CNC(=O)OC(C)(C)C)cc1	/	/	57.5*	/	/	/
COc1cccc(/C=C/C(=O)NNC(=O)c2ccco2)c1OC	/	/	62.9*	/	/	/
COc1ccc(N2CCN(C(=O)c3ccc(NS(=O)(=O)c4cccs4)cc3)CC2)cc1	9.0*	-7.7	4.8	-11.8	0.7	1
C#CCN1C=CC(=O)[C@@H](OC(=O)NCCC)[C@H]1c1ccccc1Br	/	/	-3.5	/	/	/
Cc1cnc(NC(=O)c2ccc3c(c2)C(=O)N(Cc2ccco2)C3=O)s1	2.7	-4.6	-6.3	-16.8	5.5	0.9
COc1ccccc1NC(=S)NC(=O)c1ccc(-c2ccc(Cl)cc2)o1	14.2*	11.6	-13.0	8.1	-9.1	1.1

Screening data: PubChem, several laboratories
